Test results from ChEMBL document CHEMBL1139704, “Discovery of potent inhibitors of pseudomonal quorum sensing via pharmacophore modeling and in silico screening” (Bioorg Med Chem Lett, 2006).
Activity calls are given as the source filed them. The calls are words filed in the database; no cut-off is given here.

What was measured:
Assay type in all cases: functional, organism-based
[1] = tested on: Pseudomonas aeruginosa; test: Inhibition of pyocyanin production in Pseudomonas aeruginosa
How it was run: (§1)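 Overnight nutrient broth cultures were pelleted, resuspended, grown to mid-log phase (OD600 0.3–0.5), and diluted to OD600 0.05. Cultures were exposed to compound in water at 50.00, 25.00, 10.00, 5.00, 2.50, 1.00, 0.10, 0.001 or zero final concentration, shaken 18 h at 37 C. Viable cells were counted, and the pellet OD600 was used to normalise pigment per bacterial OD unit.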

[2] = tested on: Pseudomonas aeruginosa; test: Inhibition of pyoverdin production in Pseudomonas aeruginosa; how it was run: as §1
[3] = tested on: Pseudomonas aeruginosa; test: Inhibition of pyocyanin production in Pseudomonas aeruginosa ATCC 9027; how it was run: as §1
[4] = tested on: Pseudomonas aeruginosa; test: Inhibition of pyoverdin production in Pseudomonas aeruginosa ATCC 9027; how it was run: as §1

| Compound | IC50 [1] [µM] | IC50 [2] [µM] | IC50 [3] [µM] | IC50 [4] [µM] | Activity [1] | Activity [2] |
| --- | --- | --- | --- | --- | --- | --- |
| THIMEROSAL | 0.708 | 0.603 | 3.16 | 3.17 | – | – |
| CCOP(=O)(OCC)O/N=C(/C)c1cccc(C)c1 | – | – | – | – | inactive | inactive |
| PHENYL MERCURIC NITRATE | 3.02 | 3.16 | 3.24 | 3.98 | – | – |
| triethylplumbyl 4-methylbenzenesulfonate | 0.282 | 0.355 | 0.158 | 0.794 | – | – |
